# Assays:
# [1] = tested on: UV4; assay: Growth inhibition activity was measured in repair deficient UV4 cells under aerobic conditions (4 hours drug exposure); type: functional, cell-based; settings: Cricetulus griseus, UV4, 4 h
# [2] = tested on: CHO-AA8; assay: Growth inhibition activity was measured in repair proficient AA8 cells under aerobic conditions (4 hours drug exposure); type: functional, cell-based; settings: Cricetulus griseus, CHO-AA8, 4 h
# [3] = tested on: CHO-AA8; assay: Activity to reduce the surviving fraction to 10% (CT10) was used as an inverse measure of cytotoxic potency in aerobic conditions; type: functional, Cricetulus griseus
# Summary of the method: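 Clonogenic survival assay in magnetically stirred 10 mL suspensions of late-log AA8 cells (10⁶/mL) under continuous gassing with 5% CO₂ in air. Samples were removed periodically during drug exposure. CT₁₀ is the concentration × time giving 10% surviving fraction, used as an inverse measure of cytotoxicity.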
# [4] = Ratio of activities reducing surviving fraction to 10% (T10) under aerobic vs hypoxic conditions; type: functional
# Summary of the method: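 Late-log AA8 cells (10⁶/mL) in stirred 10 mL suspensions were gassed continuously with 5% CO₂ in air or in N₂, with periodic sampling for clonogenic survival. The time to 10% survival (T₁₀) was found under each gas at the same drug concentration. The value is the mean of air/N₂ T₁₀ ratios; errors are ranges (two determinations) or standard errors.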
Structure (SMILES),IC50 [1] [µM],IC50 [2] [µM],CT10 [3] [µM·h],Ratio [4]
O=C(O)CCCc1ccc(NCCCl)cc1,90,> 250,2080,1.26
O=C(O)CCCc1ccc(N(CCCl)OCCCl)cc1,176,456,>2400,–
O=C(O)CCCc1ccc(N(CCCl)CCCl)cc1 [CHLORAMBUCIL],1.2,38,85.2,1.28

# From ChEMBL document CHEMBL1128670, “Hypoxia-selective antitumor agents. 11. Chlorambucil N-oxide: a reappraisal of its synthesis, stability, and selective toxicity for hypoxic cells” (J Med Chem, 1995)
